High-throughput results as filed in PubChem BioAssay.
HGIII-sPLA2 inh – human group III sPLA2 inhibitors, primary screen, biochemical, QFRET, BODIPY PC-A2 liposome substrate. Group 3 secretory phospholipase A2 (Homo sapiens), Q9NZ20. QFRET BODIPY PC-A2 liposome hydrolysis, fluorescence. inhibition, % at 12.2 µM. hit rate 0.56% among 370,000. AID 743126, 2013;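 active = inhibition above mean plus 3 SD of compounds lying within the high and low control bounds, cut at about 19% in these data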;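 also: 0% = median of test compound wells and 100% = no enzyme DMSO wells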
PLCg1 inh – PLC-gamma1 enzyme inhibitors, primary screen, biochemical, fluorescence, purified enzyme | 1-phosphatidylinositol 4,5-bisphosphate phosphodiesterase gamma-1 (Homo sapiens), P19174 | fluorogenic substrate | inhibition, % at 12.2 µM | hit rate 0.84% among 370,000 | AID 720700, 2013; in the data active = inhibition above about 9.5%
Target sequence (P19174 whole entry, looked up): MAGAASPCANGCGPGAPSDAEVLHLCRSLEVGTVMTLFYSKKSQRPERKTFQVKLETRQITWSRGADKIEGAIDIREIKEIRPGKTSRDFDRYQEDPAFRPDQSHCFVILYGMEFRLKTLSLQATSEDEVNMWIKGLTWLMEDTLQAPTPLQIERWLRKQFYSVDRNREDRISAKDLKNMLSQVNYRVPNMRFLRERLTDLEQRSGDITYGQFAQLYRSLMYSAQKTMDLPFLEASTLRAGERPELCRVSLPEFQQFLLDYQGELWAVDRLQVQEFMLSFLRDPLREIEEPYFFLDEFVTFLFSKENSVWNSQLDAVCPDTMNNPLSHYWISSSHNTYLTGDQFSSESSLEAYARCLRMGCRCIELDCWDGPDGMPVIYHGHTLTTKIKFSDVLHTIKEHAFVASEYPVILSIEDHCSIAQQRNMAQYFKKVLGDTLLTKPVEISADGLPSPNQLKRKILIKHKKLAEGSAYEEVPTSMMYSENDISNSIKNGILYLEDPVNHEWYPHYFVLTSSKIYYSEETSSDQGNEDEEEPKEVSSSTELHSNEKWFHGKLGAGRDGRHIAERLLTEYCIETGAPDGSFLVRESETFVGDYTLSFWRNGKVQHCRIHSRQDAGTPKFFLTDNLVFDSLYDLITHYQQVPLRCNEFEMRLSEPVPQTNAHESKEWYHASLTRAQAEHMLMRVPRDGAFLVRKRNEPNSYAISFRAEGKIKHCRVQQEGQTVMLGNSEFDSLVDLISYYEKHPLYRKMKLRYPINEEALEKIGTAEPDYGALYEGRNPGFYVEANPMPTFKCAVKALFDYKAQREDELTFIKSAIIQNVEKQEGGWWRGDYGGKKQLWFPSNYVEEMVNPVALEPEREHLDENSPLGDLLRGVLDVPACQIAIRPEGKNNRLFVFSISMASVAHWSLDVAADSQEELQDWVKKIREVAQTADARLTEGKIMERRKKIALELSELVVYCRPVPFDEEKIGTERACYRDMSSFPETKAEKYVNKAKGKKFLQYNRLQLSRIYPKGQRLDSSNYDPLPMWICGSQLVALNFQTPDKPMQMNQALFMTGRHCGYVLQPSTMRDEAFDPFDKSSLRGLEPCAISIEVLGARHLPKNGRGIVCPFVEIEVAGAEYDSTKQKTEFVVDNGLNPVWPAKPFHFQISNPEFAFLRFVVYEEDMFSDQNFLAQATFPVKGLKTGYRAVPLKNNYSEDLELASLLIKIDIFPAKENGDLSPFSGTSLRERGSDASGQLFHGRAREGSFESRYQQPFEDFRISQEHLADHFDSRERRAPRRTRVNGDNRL
Tb MetRS inh – T. brucei MetRS inhibitors, primary screen, biochemical, luminescence. AID 624268, 2012. methionyl-tRNA synthetase (Trypanosoma brucei brucei). purified T. brucei MetRS, ATP depletion, Kinase-Glo luminescence. inhibition, % at 11.9 µM. hit rate 0.4% among 360,000;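 active = inhibition above a per-plate cutoff of the control wells' mean inhibition plus 3 SD, cut at about 5.5% in these data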;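 also: 0% = DMSO wells median and 100% = median of wells with control inhibitor compound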
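System: purified T. brucei MetRS enzyme / Detection: Kinase-Glo luciferase luminescence reporting remaining unconsumed ATP / Medium: HEPES buffer with MgCl2, KCl, DTT, spermine, BSA, pyrophosphatase / Replication: singlicate, one well per compound / Evaluation: percent inhibition relative to median high and low control wells / Schedule: 2 h aminoacylation at 25 °C after 15 min preincubation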
PLC-beta3 inh – human PLC-beta3 inhibitors, primary screen, biochemical, fluorescence. 1-phosphatidylinositol 4,5-bisphosphate phosphodiesterase beta-3 (Homo sapiens), Q01970. Purified PLC-beta3, fluorogenic substrate. inhibition, % at 12.2 µM. hit rate 0.18% among 370,000. AID 720704, 2013; in the data active = inhibition above about 11%;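 also: 0% = median of compound wells on plate and 100% = full blocker control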
Tb MetRS conf – T. brucei MetRS inhibitors, confirmation, biochemical, luminescence; shares compounds with Tb MetRS inh; T. brucei MetRS enzyme, luminescence (ATP depletion); inhibition, % at 11.9 µM; hit rate 93% among 1,400; AID 624412, 2012; in the data active = inhibition above about 7%
Jurkat tox – Jurkat T cell cytotoxicity, cytotoxicity control for T. brucei MetRS inhibitor project, luminescence, high throughput; shares compounds with Tb MetRS inh; hit rate 12% among 1,400; AID 624413, 2012; inhibition, % at 8.3 µM; Jurkat cells viability, ATP luminescence; in the data active = inhibition above about 15%;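 also: 0% = vehicle and 100% = reference inhibitor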
Tb MetRS inh FP – T. brucei MetRS inhibitors, orthogonal assay for T. brucei MetRS inhibitor project, biochemical, fluorescence polarization. shares compounds with Tb MetRS inh. purified T. brucei MetRS. inhibition, % at 11.9 µM. hit rate 44% among 1,400. AID 651607, 2012; in the data active = inhibition above about 17%;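 also: 0% = vehicle wells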
An asterisk follows results filed as active; i = inactive; nt = no result given; ! = not confirmed by another sample. Only some compounds are listed: those with a hit (about 1.9% of all), similar ones and a draw of the others.

SMILES	HGIII-sPLA2 inh	PLCg1 inh	Tb MetRS inh	PLC-beta3 inh	Tb MetRS conf	Jurkat tox	Tb MetRS inh FP
CCS(=O)(=O)N1CCN(c2ccc(Cl)cc2[N+](=O)[O-])CC1	-3	-1	5.7*	1	14*	8	7
Nc1ncnc2nc(SCc3ccc(Cl)cc3Cl)[nH]c12	-20	-4	12*	-5	32*	15*	12
Brc1cccc(CNc2nc3ccccc3n2CCN2CCOCC2)c1	0	0	7.5*	-1	20*	8	5
Cc1ccc(Cl)c(OCC(=O)Nc2ccc3c(c2)OCCO3)c1	-3	4	0	1	nt	nt	nt
c1ccc(CN2CCOCCOCCOCC2)cc1	-3	3	-1	4	nt	nt	nt
CNC(=S)NNC(=O)c1ccc(=O)n(Cc2ccc(Cl)cc2Cl)c1	14	-1	7.8*	4	20*	11	7
COc1ccc(OC)c(-n2c(SCC(N)=O)nnc2-c2c[nH]c3ccccc23)c1	-1	0	9.7*	1	20*	6	10
C=CCN1[C@@H](C)COc2cccc(N3CCCC3)c2S1(=O)=O	-1	-3	nt	-4	nt	nt	nt
O=C(NC1CCCCN(Cc2cccc(C(F)(F)F)c2)C1=O)c1c(F)cccc1F (stereo not given)	1	-1	nt	1	nt	nt	nt
O=C(NCc1nc2ccccc2[nH]1)C1=C[C@@H](c2csc3ccccc23)C[C@@H](OCc2ccc(CO)cc2)O1	-21	-14	41*	-26	82*	-1	50*
Cc1ccc(OCCCN(C)C)c(Br)c1	7	0	-1	2	nt	nt	nt
COC(=O)CC/C(O)=C1\C(=O)CC(C)(C)CC1=NCc1nc2ccccc2[nH]1	-3	0	48*	3	67*	-4	35*
COc1ccc(-c2noc([C@@H]3O[C@H](CO)[C@H](O)[C@H](O)[C@H]3O)n2)cc1OC	9	2	7.5*	3	3	-7	6
CCOC(=O)C1=CCN(S(=O)(=O)c2ccccc2F)C1c1ccc(Br)cc1 (stereo not given)	-4	-5	nt	-1	nt	nt	nt
Cc1noc(C)c1COC(=O)COc1ccc(C#N)cc1	3	1	-1	2	nt	nt	nt
OC(COc1ccc2cc(Br)ccc2c1)Cn1ccnc1 (stereo not given)	-20	-1	6.2*	-5	13*	9	24*
Cc1onc(-c2ccccc2)c1C(=O)NC(=S)NNC(=O)c1ccc(O)cc1	9	3	-1	0	nt	nt	nt
COc1ccc(S(=O)(=O)N(C)CC(=O)Nc2cccc(C(C)=O)c2)cc1	-10	1	0	0	nt	nt	nt
Cc1[nH]c2ccccc2c1C(=O)C(=O)N1CCN(c2ccccc2Cl)CC1	-9	-3	9.0*	-12	28*	-4	15
c1ccc(C2CCC3(CC2)CCC3NCc2cccs2)cc1 (stereo not given)	14	2	nt	-2	nt	nt	nt
N#Cc1c(N)n(C2OC(CO)C(O)C2O)c2ncnc(N)c12 (stereo not given)	1	1	7.8*	-1	30*	97*	10
CCn1c(COc2ccc(Cl)cc2)nnc1SCc1nc2ccccc2[nH]1	-8	-2	54*	-4	58*	12	36*
NC(=O)c1ncn([C@@H]2O[C@H](C(=O)N3CCN(Cc4ccccn4)CC3)[C@@H](O)[C@H]2O)n1	1	2	nt	6	nt	nt	nt
C[C@H](O)[C@@H]1C(=O)N2CCc3c([nH]c4ccccc34)[C@@H]2C[C@@H]1N(C)C(=O)Nc1cc(Cl)cc(Cl)c1	-52	-208	71*	-284	91*	18*	70*
C=CC(=O)Nc1cccc(Oc2ncnc3[nH]cc(-c4cnc5ccccc5c4)c23)c1	-19	-12	8.6*	-14	30*	6	21*
SMILES	HGIII-sPLA2 inh	PLCg1 inh	Tb MetRS inh	PLC-beta3 inh	Tb MetRS conf	Jurkat tox	Tb MetRS inh FP
O=C(CCS(=O)(=O)c1ccccc1)N(CCCN1CCOCC1)c1nc2ccccc2s1	-1	0	0	0	nt	nt	nt
NC(=O)[C@@H]1CCCNc2c(I)cc([N+](=O)[O-])cc2C(=O)N[C@@H](CO)C(=O)N[C@@H](Cc2ccc(O)cc2)C(=O)N1	-5	3	7.4*	3	21*	8	5
C=CCn1c(COc2ccccc2F)nnc1SCC(=O)c1c[nH]c2ccccc12	-54	2	13*	1	17*	2	7
CSc1cccc(NC(=O)CN(c2ccc(C)cc2C)S(C)(=O)=O)c1	-37	2	-1	-3	nt	nt	nt
COc1ccc(OC)c(-n2c(SC)nnc2-c2c[nH]c3ccccc23)c1	0	1	9.7*	2	25*	2	11
O=C(Cc1cccc(Cl)c1)Nc1ccc(Br)cc1	-7	2	40*	-3	61*	-1	39*
CN(Cc1cc(Cl)cc(Cl)c1)[C@H]1C[C@H]2c3[nH]c4ccccc4c3CCN2C(=O)[C@H]1CO	-22	-35	62*	-45	106*	-3	86*
COc1cc(C2C(C#N)=C(N)Oc3cc(N(C)C)ccc32)cc2c1OCO2 (stereo not given)	-6	-40	19*	-69	2	82*	7
CCOC(=O)CSc1ccc(-c2nc3cc(C)c(C)cc3[nH]2)cn1	1	-49	0	-68	nt	nt	nt
S=C(NCc1ccncc1)Nc1cc(Cl)cc(Cl)c1	-8	0	10*	-5	23*	0	13
c1ccc(-c2c[nH]c3ccc(OCCN4CCOCC4)c(-c4ccccc4)c23)cc1	-30	-5	nt	-3	nt	nt	nt
C#CCNC(=O)C[C@H]1C[C@@]2(C(=O)OC)C(=C[C@H](C3CCCC3)O[C@@H]2C)N(CCC2=CCCCC2)C1=O	-5	1	nt	0	nt	nt	nt
COC(=O)C[C@@H]1CC[C@H]2[C@@H](COc3ccc(NC(=O)c4ccc(C(F)(F)F)cc4)cc3C(=O)N2C)O1	0	2	nt	4	nt	nt	nt
COC(=O)C[C@H]1CC[C@@H]2[C@H](COc3ccc(NC(=O)c4cccc(Cl)c4)cc3C(=O)N2C)O1	-3	4	nt	4	nt	nt	nt
NC(=NCCCCCCN=C(N)/N=C(\N)Nc1ccc(Cl)cc1)/N=C(\N)Nc1ccc(Cl)cc1	-9	7	45*!	3	53*	31*	51*
Cc1cc(-c2ccc(C(C)C)c(S(=O)(=O)N3CCN(c4ccccn4)CC3)c2)on1	-2	1	8.0*	-8	12*	51*	4
COC(=O)c1cc2c(c3c4ccccc4n(S(=O)(=O)c4ccccc4)c13)C(=O)N(Cc1ccc(C(F)(F)F)cc1)C2	-4	-9	nt	-5	nt	nt	nt
O=C(CCNS(=O)(=O)c1cccc2nonc12)Nc1ccc(Cl)cc1	-14	2	10*	0	21*	0	6
O=C(Nc1ccccc1)c1cc(-n2cnnc2)ccc1Cl	1	0	-1	-2	nt	nt	nt
